UPR XBP1 act: activators of adaptive XBP1 UPR arm, primary screen, cell-based, CHO-XBP1 luciferase reporter, luminescence, uHTS. IRE1-XBP1 UPR activation; percent of tunicamycin response, DMSO as zero. activation, % at 20 µM. 330,000 compounds, 0.33% hits;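 active means versus positive control, 20 µM dose yields 30% or more activation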;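 further: 100% = tunicamycin at 10 µg/mL and 0% = DMSO only wells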
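Assay system: IRE1-XBP1 luciferase reporter CHO line. Input: 1000 cells/well. Buffer or medium: F12 with 10% serum. Doses: 20 µM, 1% DMSO. Times: overnight seeding at 37 °C, 6 h compound treatment at 37 °C. Technique: Steady-Glo luciferase glow luminescence, 10 min after reagent addition.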
Exocytosis inh: LAMP-1 surface exposure blockers, TALL-104 cells – cell-based, flow cytometry, MLPCN library, primary screen | 360,000 compounds, 0.66% hits | TALL-104 LAMP-1 surface exposure; cells stimulated with thapsigargin and PMA | inhibition, % at 10 µM;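 active means inhibition above about 55%, limit read from the data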
UPR CHOP act: activators of apoptotic CHOP UPR arm, primary screen, cell-based, CHO-CHOP luciferase reporter, luminescence, uHTS | UPR activation; percent of tunicamycin response over DMSO baseline | 330,000 compounds, 0.34% hits | AID 449763, 2010 | activation, % at 10 µM;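 active means at 10 µM dose, activation of 40% or more, normalized to positive control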;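 further: 100% = tunicamycin at 10 µg/mL and 0% = DMSO alone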
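measured by = luciferase luminescence | assay system = CHO-CHOP cells, stable luciferase reporter of PERK-eIF2a-CHOP signalling | amount = 500 reporter cells seeded per well | timing = 6 h compound exposure at 37 °C after overnight seeding | controls = positive tunicamycin 10 µg/mL, negative DMSO alone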
ABHD5-PLIN5 inh: ABHD5-PLIN5 interaction inhibitors, primary screen, cell lysate, split luciferase complementation, luminescence; Perilipin-5 (Homo sapiens) + 1-acylglycerol-3-phosphate O-acyltransferase ABHD5 (Homo …; Split G. princeps luciferase complementation, 4 h; inhibition, % at 4 µM; 360,000 compounds, 0.78% hits; AID 602281, 2012;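 active means inhibition above the mean inhibition across every tested compound plus 3 SD, cut at about 22% in these data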;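 further: 0% = DMSO only wells and the 100% control is not disclosed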
Target sequence (Q00G26 whole entry, looked up): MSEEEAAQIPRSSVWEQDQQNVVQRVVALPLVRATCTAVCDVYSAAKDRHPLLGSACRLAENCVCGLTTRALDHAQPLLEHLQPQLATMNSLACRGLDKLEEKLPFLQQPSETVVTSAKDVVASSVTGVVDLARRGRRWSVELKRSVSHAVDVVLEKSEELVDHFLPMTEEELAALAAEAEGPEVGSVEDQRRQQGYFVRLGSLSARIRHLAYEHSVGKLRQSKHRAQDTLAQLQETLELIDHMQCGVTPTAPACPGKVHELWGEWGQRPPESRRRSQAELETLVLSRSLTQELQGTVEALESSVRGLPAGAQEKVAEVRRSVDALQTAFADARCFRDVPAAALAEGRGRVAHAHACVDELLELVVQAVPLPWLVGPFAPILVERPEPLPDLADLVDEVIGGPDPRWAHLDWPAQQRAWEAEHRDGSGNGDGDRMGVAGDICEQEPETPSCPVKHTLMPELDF
Target sequence (Q8WTS1 whole entry, looked up): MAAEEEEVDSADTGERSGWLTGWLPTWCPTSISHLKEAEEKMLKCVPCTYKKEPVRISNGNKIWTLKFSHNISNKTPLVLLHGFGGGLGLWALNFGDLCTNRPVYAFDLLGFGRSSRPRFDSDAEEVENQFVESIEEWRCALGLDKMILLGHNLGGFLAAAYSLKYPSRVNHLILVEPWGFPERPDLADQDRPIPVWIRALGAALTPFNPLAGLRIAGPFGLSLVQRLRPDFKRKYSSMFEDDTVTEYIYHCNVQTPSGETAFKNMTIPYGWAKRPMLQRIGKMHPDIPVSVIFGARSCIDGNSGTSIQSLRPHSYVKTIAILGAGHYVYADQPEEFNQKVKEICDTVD
Mdm2 MdmX PPI: inhibitors of human Mdm2-MdmX association, primary screen, cell-based, luminescence, split luciferase, SaOS-2, uHTS. SaOS-2 split-luciferase Mdm2/MdmX complementation. Protein Mdm4 (Homo sapiens) + E3 ubiquitin-protein ligase Mdm2 (Homo sapiens), …. inhibition, % at 8 µM. 330,000 compounds, 3% hits. AID 485346, 2010;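 active means inhibition of at least 50% at 8 µM in the primary screen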
ABHD5-PLIN5 conf: ABHD5-PLIN5 interaction inhibitors, confirmation, biochemical, luminescence; AID 651612, 2012; inhibition, % at 4 µM; 2,200 compounds, 67% hits; shares compounds with ABHD5-PLIN5 inh; in the data active means inhibition above about 23%;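 further: 0% = DMSO vehicle wells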
HNF4 split-luc: HNF4 dimerization inhibitors, counter-screen for ABHD5-PLIN5 interaction inhibitor project, biochemical, split-luciferase complementation, luminescence | shares compounds with ABHD5-PLIN5 inh | inhibition, % at 4 µM | 2,200 compounds, 77% hits;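 active means mean inhibition across replicate wells exceeding the computed hit threshold, cut at about 13% in these data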;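 further: light from luciferase halves that rejoin when HNF4 fusion proteins dimerize; 0% = DMSO only wells and the 100% control is not given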
An asterisk follows results filed as active. Compounds with a hit are over-represented: about 4% of the library has one in this group of screens.

Results for Cc1cc(=O)n(-c2ccccc2Cl)[nH]1 ?
UPR XBP1 act: 4; Exocytosis inh: -4; UPR CHOP act: -2; ABHD5-PLIN5 inh: -21; Mdm2 MdmX PPI: 15

How did COc1ccc(C=CC(=O)c2ccc3cc(OC)c(OC)cc3c2)cc1OC do in these assays?
Exocytosis inh: 6; ABHD5-PLIN5 inh: 41*; ABHD5-PLIN5 conf: 41*; HNF4 split-luc: 26*

How did Cc1ccc2cc(C#N)c(NCc3ccco3)nc2c1 do in these assays?
UPR XBP1 act: -3; Exocytosis inh: -4; UPR CHOP act: 0; ABHD5-PLIN5 inh: 24*; Mdm2 MdmX PPI: -28; ABHD5-PLIN5 conf: 46*; HNF4 split-luc: 61*

How did NC(=O)c1ccsc1NC(=O)COC(=O)CNC(=O)c1ccc(Cl)cc1 do in these assays?
UPR XBP1 act: -3; Exocytosis inh: -1; UPR CHOP act: 0; ABHD5-PLIN5 inh: 5; Mdm2 MdmX PPI: 3

What do the screens show for `CNc1c(N)c(=O)oc2ccccc12`?
UPR XBP1 act: 1; Exocytosis inh: -1; UPR CHOP act: 0; ABHD5-PLIN5 inh: -2; Mdm2 MdmX PPI: 24

How did CCc1sc(C(C2C(=O)CC(C)(C)CC2=O)C2C(=O)CC(C)(C)CC2=O)cc1[N+](=O)[O-] do in these assays?
UPR XBP1 act: -2; Exocytosis inh: 52; UPR CHOP act: 3; ABHD5-PLIN5 inh: 52*; Mdm2 MdmX PPI: -12; ABHD5-PLIN5 conf: 101*; HNF4 split-luc: 98*

How did COC(C/C=C/C(=O)COCc1ccccc1)OC do in these assays?
UPR XBP1 act: -1; Exocytosis inh: 25; UPR CHOP act: 2; ABHD5-PLIN5 inh: 24*; Mdm2 MdmX PPI: 6; ABHD5-PLIN5 conf: 46*; HNF4 split-luc: 43*

How did CCOC(=O)c1c(NC(=O)COC(=O)CCNS(=O)(=O)c2ccccc2)sc(C(=O)N(C)C)c1C do in these assays?
UPR XBP1 act: 2; Exocytosis inh: 1; UPR CHOP act: 0; ABHD5-PLIN5 inh: -2; Mdm2 MdmX PPI: -6

How did CN1CCc2c(n(CC(O)CNCc3ccccc3)c3ccccc23)C1=O (configuration not stated) do in these assays?
UPR XBP1 act: 1; Exocytosis inh: 14; UPR CHOP act: 1; ABHD5-PLIN5 inh: 4; Mdm2 MdmX PPI: 17

What do the screens show for `Cc1sc2nc(CSc3ccc([N+](=O)[O-])cc3)[nH]c(=O)c2c1C`?
UPR XBP1 act: -2; UPR CHOP act: 1; Mdm2 MdmX PPI: 15

How did O=C(Nc1ccc[n+](CC(=O)c2cccc3ccccc23)c1)c1ccccc1 do in these assays?
UPR XBP1 act: 1; Exocytosis inh: 1; UPR CHOP act: -1; ABHD5-PLIN5 inh: 24*; Mdm2 MdmX PPI: 37; ABHD5-PLIN5 conf: 18; HNF4 split-luc: 7

What do the screens show for `O=C(/C=C/c1ccc([N+](=O)[O-])cc1)c1ccco1`?
UPR XBP1 act: 0; Exocytosis inh: 0; UPR CHOP act: 1; ABHD5-PLIN5 inh: 33*; Mdm2 MdmX PPI: 10; ABHD5-PLIN5 conf: 91*; HNF4 split-luc: 91*

Results for COc1cc(OC)cc(C(=O)NC(=S)N(Cc2ccccc2)C(C)C)c1 ?
UPR XBP1 act: -3; Exocytosis inh: -8; UPR CHOP act: 0; ABHD5-PLIN5 inh: 45*; Mdm2 MdmX PPI: 32; ABHD5-PLIN5 conf: 70*; HNF4 split-luc: -10

Results for CCOC(=O)O[C@]1(C(=O)OCCl)CC[C@H]2[C@@H]3CCC4=CC(=O)C=C[C@]4(C)[C@H]3[C@@H](O)C[C@@]21C ?
UPR XBP1 act: 1; UPR CHOP act: 5; Mdm2 MdmX PPI: 15

What do the screens show for `COC1=CC(=O)C=C(OC)C1=O`?
Exocytosis inh: 78*; ABHD5-PLIN5 inh: 79*; ABHD5-PLIN5 conf: 88*; HNF4 split-luc: 105*

How did CCC1(CC)Nc2ccccc2C(=O)N1c1ccc(NC(C)=O)cc1 do in these assays?
UPR XBP1 act: 6; Exocytosis inh: 0; UPR CHOP act: 2; ABHD5-PLIN5 inh: 2; Mdm2 MdmX PPI: -11

How did O=C(/C=C/c1ccccc1)NC(NC(=S)Nc1cccc(O)c1)C(Cl)(Cl)Cl (configuration not stated) do in these assays?
UPR XBP1 act: -1; Exocytosis inh: 1; UPR CHOP act: 1; ABHD5-PLIN5 inh: -7; Mdm2 MdmX PPI: 33

Results for CCOC(=O)C(NC(=O)c1ccccc1Cl)(Nc1sc2c(c1C(N)=O)CCC2)C(F)(F)F (configuration not stated) ?
Exocytosis inh: -7; ABHD5-PLIN5 inh: 24*; ABHD5-PLIN5 conf: 23*; HNF4 split-luc: 27*

How did Cc1cccc(OCCNc2cc(N3CCN(CCO)CC3)ccc2[N+](=O)[O-])c1 do in these assays?
UPR XBP1 act: -2; Exocytosis inh: 7; UPR CHOP act: -1; ABHD5-PLIN5 inh: 27*; Mdm2 MdmX PPI: 16; ABHD5-PLIN5 conf: 16; HNF4 split-luc: 9

Results for Cc1cc(C)c[n+](CC(=O)c2ccc(-c3ccccc3)cc2)c1 ?
UPR XBP1 act: -1; Exocytosis inh: -5; UPR CHOP act: 0; ABHD5-PLIN5 inh: 4; Mdm2 MdmX PPI: -2

What do the screens show for `CCOC(=O)c1c(C)oc2c1c(CN1CCN(CCO)CC1)c(O)c1ccccc12`?
Exocytosis inh: 7; ABHD5-PLIN5 inh: 35*; ABHD5-PLIN5 conf: 63*; HNF4 split-luc: 25*

What do the screens show for `CC1=CC(C)(C)Nc2ccc(OC(=O)c3cccnc3)cc21`?
UPR XBP1 act: -2; Exocytosis inh: 2; UPR CHOP act: 27; ABHD5-PLIN5 inh: 78*; Mdm2 MdmX PPI: 22; ABHD5-PLIN5 conf: 97*; HNF4 split-luc: 72*

How did COC(C/C=C/C(=O)[C@H](C)OCc1ccccc1)OC do in these assays?
UPR XBP1 act: -1; Exocytosis inh: -6; UPR CHOP act: 2; ABHD5-PLIN5 inh: 30*; Mdm2 MdmX PPI: -15; ABHD5-PLIN5 conf: 55*; HNF4 split-luc: 55*

Results for CN1C(C(=O)NCc2cccc(C(F)(F)F)c2)CC2Cn3c(nc4ccccc43)C21 (configuration not stated) ?
UPR XBP1 act: 0; Exocytosis inh: -14; UPR CHOP act: 0; ABHD5-PLIN5 inh: 5; Mdm2 MdmX PPI: 2

What do the screens show for `COc1ccc(Br)cc1/C(C)=N/NC1=NCCN1`?
UPR XBP1 act: -3; Exocytosis inh: 4; UPR CHOP act: -1; ABHD5-PLIN5 inh: 12; Mdm2 MdmX PPI: 23

Results for Cc1ccc(NC(=O)CN2C(=O)COc3ccc(S(=O)(=O)N4CCOCC4)cc32)cc1N(C)C ?
UPR XBP1 act: -3; Exocytosis inh: -11; UPR CHOP act: -2; ABHD5-PLIN5 inh: -5; Mdm2 MdmX PPI: 13

Screening results from PubChem.
